For data set [1], the target named is T1, Kallikrein-4 (Homo sapiens, UniProt Q9Y5K2). The experiment in a line: Inhibition of N-terminal FLAG-tagged and C-terminal His tagged pro-KLK4 (unknown origin) expressed in Escherichia coli in presence of thermolysin pre-incubated for 10 mins before Boc-FSR-AMC substrate addition and measured after 20 mins by fluorescence based assay.
For data set [2], the target named is T2, Prostate-specific antigen (Homo sapiens) (UniProt P07288).
T2 sequence (whole entry): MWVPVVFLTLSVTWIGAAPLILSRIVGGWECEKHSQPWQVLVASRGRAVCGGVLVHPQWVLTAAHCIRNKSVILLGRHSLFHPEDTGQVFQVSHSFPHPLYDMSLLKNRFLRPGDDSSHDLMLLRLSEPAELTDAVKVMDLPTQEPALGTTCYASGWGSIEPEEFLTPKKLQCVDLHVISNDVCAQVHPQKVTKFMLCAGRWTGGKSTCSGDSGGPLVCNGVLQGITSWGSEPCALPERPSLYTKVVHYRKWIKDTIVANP
The experiment in a line: Binding affinity to KLK3 in human LNCAP cells conditioned medium at 50 uM pre-incubated for 30 mins by activity-based probe based in-gel fluorescence assay. In kind it is cell-based.

The nature of data set [3]: Stability in DMEM supplemented with 10% (v/v) fetal bovine serum at 10 uM at 37 degC assessed as half life by HPLC-MS method. It is filed as physicochemical. As to conditions: cattle, DMEM with 10% (v/v) fetal bovine serum. Put shortly:
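Compound at 10 µM (0.2% DMSO) in DMEM with 10% FBS, 2 mM L-glutamine and 1% penicillin/streptomycin, plus 10 µM triazole internal standard, held at 37 °C. Sampled hourly to 10 h, then at 24 h, by HPLC-MS in SIM mode for parent and hydrolysis product.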

Data set [4] has as its system Detroit 562. The experiment in a line: Effect on EMT switch in human Detroit 562 cells at 100 to 500 nM incubated for 48 hrs. As to conditions: detroit 562, 48 h, 0.5 µM. It is filed as ADME, cell-based.
Data set [5] relates to CAL-27. Description: Effect on cell proliferation of human CAL27 cells at 100 to 500 nM incubated for 48 hrs by BrdU incorporation assay. In kind it is ADME, cell-based. The note with it: cal-27, 48 h, 0.5 µM. A general note: Incorporation of labelled thymidine or its analogues reports DNA synthesis.
A further data set concerns the target T3, Kallikrein-5 (Homo sapiens, UniProt Q9Y337).
T3 sequence (Q9Y337 whole entry): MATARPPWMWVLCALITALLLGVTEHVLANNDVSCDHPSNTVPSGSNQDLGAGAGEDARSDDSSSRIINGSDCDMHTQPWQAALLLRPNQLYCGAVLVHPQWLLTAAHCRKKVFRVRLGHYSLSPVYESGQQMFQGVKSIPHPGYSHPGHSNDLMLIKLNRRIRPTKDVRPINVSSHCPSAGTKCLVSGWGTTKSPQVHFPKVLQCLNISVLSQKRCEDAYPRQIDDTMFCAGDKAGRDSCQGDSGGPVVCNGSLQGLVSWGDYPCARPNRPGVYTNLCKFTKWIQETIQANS
The experiment in a line: Inhibition of KLK5 (unknown origin) expressed in Pichia pastoris pre-incubated for 10 mins before Boc-ValProArg-AMC substrate addition and measured after 30 mins by fluorescence based assay.

A further data set deals with T4, Kallikrein-13 (Homo sapiens, UniProt Q9UKR3).
T4 sequence (Q9UKR3 whole entry): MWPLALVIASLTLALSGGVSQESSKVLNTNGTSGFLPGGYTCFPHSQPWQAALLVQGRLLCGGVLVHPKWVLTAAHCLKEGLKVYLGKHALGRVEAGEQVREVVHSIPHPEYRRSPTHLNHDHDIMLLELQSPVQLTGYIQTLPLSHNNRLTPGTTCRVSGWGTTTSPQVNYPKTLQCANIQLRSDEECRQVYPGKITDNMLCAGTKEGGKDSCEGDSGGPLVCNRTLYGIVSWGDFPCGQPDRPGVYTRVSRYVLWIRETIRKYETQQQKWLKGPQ
The experiment in a line: Inhibition of KLK13 (unknown origin) expressed in Pichia pastoris pre-incubated for 10 mins before Boc-ValProArg-AMC substrate addition and measured after 30 mins by fluorescence based assay.

The target in data set [6] is T5, Trypsin (Homo sapiens, UniProt P07477+P07478+P35030). Description: Binding affinity to recombinant trypsin (unknown origin) at 50 uM pre-incubated with conditioned medium for 30 mins by activity-based probe based in-gel fluorescence assay. In kind it is protein assay.
In data set [7] the target is T1, Kallikrein-4. Description: Binding affinity to recombinant KLK4 (unknown origin) at 50 uM pre-incubated with conditioned medium for 30 mins by activity-based probe based in-gel fluorescence assay.
In data set [8] the target is T6, Kallikrein-7 (Homo sapiens, UniProt P49862). The experiment in a line: Binding affinity to recombinant KLK7 (unknown origin) at 50 uM pre-incubated with conditioned medium for 30 mins by activity-based probe based in-gel fluorescence assay.
Target sequence in this assay (P49862 30-253 limits assumed): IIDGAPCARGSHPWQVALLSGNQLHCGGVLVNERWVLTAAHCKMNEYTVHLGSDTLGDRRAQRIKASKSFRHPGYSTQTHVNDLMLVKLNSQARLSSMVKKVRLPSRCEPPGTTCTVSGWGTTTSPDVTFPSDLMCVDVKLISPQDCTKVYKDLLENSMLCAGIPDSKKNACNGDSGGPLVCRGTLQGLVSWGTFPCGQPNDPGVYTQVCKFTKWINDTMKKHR
For data set [9], the target named is Kallikrein-5 (Homo sapiens) (UniProt Q9Y337). Description: Binding affinity to KLK5 in human VCAP cells conditioned medium at 50 uM pre-incubated for 30 mins by activity-based probe based in-gel fluorescence assay. It is filed as cell-based.
Data set [10] addresses T6, Kallikrein-7. Description: Inhibition of KLK7 (unknown origin) expressed in Pichia pastoris pre-incubated for 10 mins before Leu-Leu-Val-Tyr-AMC substrate addition and measured after 30 mins by fluorescence based assay. Put shortly: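 KLK7 at 33 nM final in 100 mM phosphate, 0.01% Tween-20, pH 8.5, with inhibitor (1:3 dilutions) or 2% DMSO for 10 min at rt. Reaction started with Leu-Leu-Val-Tyr-AMC at 500 µM final. Fluorescence (ex 380/em 460) read every 60 s for 30 min. Triplicates.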
Target sequence in this assay (P49862 whole entry): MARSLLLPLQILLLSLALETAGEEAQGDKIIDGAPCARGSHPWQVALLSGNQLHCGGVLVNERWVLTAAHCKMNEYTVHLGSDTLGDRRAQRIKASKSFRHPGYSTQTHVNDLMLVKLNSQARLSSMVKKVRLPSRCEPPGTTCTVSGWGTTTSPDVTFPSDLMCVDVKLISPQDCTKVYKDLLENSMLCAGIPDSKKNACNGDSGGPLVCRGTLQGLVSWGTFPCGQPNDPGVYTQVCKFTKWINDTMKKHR

In data set [11] the test system is Detroit 562. Description: Effect on cell proliferation of human Detroit 562 cells at 100 to 500 nM incubated for 48 hrs by BrdU incorporation assay. In kind it is ADME, cell-based. The note with it: detroit 562, 48 h, 0.5 µM.
A further data set has as its target T7, Kallikrein-14 (Homo sapiens, UniProt Q9P0G3).
T7 sequence (Q9P0G3 whole entry): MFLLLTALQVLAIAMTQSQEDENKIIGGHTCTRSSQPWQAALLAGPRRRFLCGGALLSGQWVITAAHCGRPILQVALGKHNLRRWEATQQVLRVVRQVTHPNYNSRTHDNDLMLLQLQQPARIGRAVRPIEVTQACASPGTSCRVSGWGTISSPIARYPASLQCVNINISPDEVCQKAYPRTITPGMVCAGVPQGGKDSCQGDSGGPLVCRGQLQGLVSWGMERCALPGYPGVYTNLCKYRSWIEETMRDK
The experiment in a line: Inhibition of KLK14 (unknown origin) expressed in Pichia pastoris pre-incubated for 10 mins before Boc-ValProArg-AMC substrate addition and measured after 30 mins by fluorescence based assay.

For data set [12], the system named is CAL-27. Description: Effect on EMT switch in human CAL27 cells at 100 to 500 nM incubated for 48 hrs. In kind it is ADME, cell-based. As to conditions: cal-27, 48 h, 0.5 µM.
For data set [13], the target named is T5, Trypsin. Description: Inhibition of trypsin (unknown origin) pre-incubated for 30 mins before N-Boc-FSR-AMC substrate addition and measured after 30 mins. It is filed as protein assay.
A further data set deals with T8, Kallikrein-8 (Homo sapiens, UniProt O60259).
T8 sequence (O60259 whole entry): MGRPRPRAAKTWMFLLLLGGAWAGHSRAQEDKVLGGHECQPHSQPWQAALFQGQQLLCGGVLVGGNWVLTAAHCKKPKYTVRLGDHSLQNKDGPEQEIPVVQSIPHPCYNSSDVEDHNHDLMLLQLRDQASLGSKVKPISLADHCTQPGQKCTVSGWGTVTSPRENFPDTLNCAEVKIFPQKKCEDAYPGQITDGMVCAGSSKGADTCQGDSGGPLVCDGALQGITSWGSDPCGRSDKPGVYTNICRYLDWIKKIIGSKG
The experiment in a line: Inhibition of KLK8 (unknown origin) expressed in Pichia pastoris pre-incubated for 10 mins before Boc-ValProArg-AMC substrate addition and measured after 30 mins by fluorescence based assay.

Activity calls are given as the source filed them.

T1 sequence (Q9Y5K2 whole entry): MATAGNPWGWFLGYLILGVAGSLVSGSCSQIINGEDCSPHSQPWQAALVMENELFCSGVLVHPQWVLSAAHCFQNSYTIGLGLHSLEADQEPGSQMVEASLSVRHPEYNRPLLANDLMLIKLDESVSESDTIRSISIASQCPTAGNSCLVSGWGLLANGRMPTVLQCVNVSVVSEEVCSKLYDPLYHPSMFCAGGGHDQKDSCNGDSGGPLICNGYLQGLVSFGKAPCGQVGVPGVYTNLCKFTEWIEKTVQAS

For orientation: IC50 means the point on the concentration scale where inhibition reaches its midpoint. The half-life is the time needed for the level to fall by half in the phase considered. In the case of `Cc1nn(-c2ccccc2)c(C)c1NC(=O)COC(=O)Cc1c(C)[nH]c2ccccc12`, the IC50 on Kallikrein-4 [1] is > 200 µM; against Kallikrein-5, 1.1 µM; against Kallikrein-13, > 10 µM; against Kallikrein-7 [10], 73 µM; on Kallikrein-14, 10.3 µM; at Trypsin [13] it was 21 µM. Moreover, the 50% inhibitory concentration (IC50) on Kallikrein-8 was > 10 µM. Besides, the outcome (in [2]; on Trypsin [6]; at Kallikrein-4 [7]; on Kallikrein-7 [8]; in [9]) was inactive. The half-life at 10 µM in data set [3] is 4.22 h. Further, the Activity result with Detroit 562 [4], in the data set with CAL-27 [5], in the data set on Detroit 562 [11] and in the data set with CAL-27 [12] was “Non-Toxic” throughout.
